ChEMBL document CHEMBL3352033, “Jatrophanes from Euphorbia squamosa as potent inhibitors of Candida albicans multidrug transporters” (J Nat Prod, 2014)
Activity calls are given as the source filed them. The rule behind the calls is not given here.

Experiments:
Candida albicans [1] = assay: Inhibition of Candida albicans CaCdr1p-mediated drug efflux overexpressed in Saccharomyces cerevisiae assessed as nile red accumulation after 30 mins by flow cytometry
Procedure, shortened: (§1)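 Host is S. cerevisiae AD1-8u− deleted for its own multidrug transporters, carrying the C. albicans transporter ORF integrated at the PDR5 locus (AD-CDR1 or AD-MDR1). Cells are grown in YEPD at 30 °C from OD600 0.1 to 0.25, then resuspended as a 5% suspension in YEPD diluted 1:2 with water. NR is 7 μM final with inhibitor at 70 μM, 30 min at 30 °C. Read-out is flow cytometry of 10 000 cells. Three independent experiments.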

Saccharomyces cerevisiae [2] = assay: Resistance index, ratio of IC50 for Saccharomyces cerevisiae AD1-8u(-) overexpressing CaMdr1p to IC50 for Saccharomyces cerevisiae AD1-8u(-); format: functional
Procedure, shortened: (§2)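 RI computed as the IC50 for the AD-CDR1 or AD-MDR1 strain divided by that for control strain AD1-8u−. Each IC50 comes from optical density after 48 h growth at 30 °C of 10^4 cells with inhibitor at 0.15−80 μM, 50% growth versus untreated. Means ± SD of three independent experiments.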

Saccharomyces cerevisiae [3] = assay: Toxicity against Saccharomyces cerevisiae AD1-8u(-) overexpressing CaMdr1p; format: organism-based
Procedure, shortened: (§3)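 Yeast cells (10^4) seeded with inhibitor 0.15−80 μM or none, grown 48 h at 30 °C in YEPD; optical density measured. Growth without inhibitor set as 100%, and the concentration giving 50% growth taken as IC50. Means ± SD of three independent experiments, duplicate samples.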

Saccharomyces cerevisiae [4] = assay: Growth inhibition of Saccharomyces cerevisiae AD1-8u(-) overexpressing CaMdr1p assessed as FIC of compound by checkerboard method; format: functional
Procedure, shortened: (§4)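 Checkerboard per CLSI: yeast cells (10^4) in 96-well format with fluconazole 0.15−800 μM crossed with inhibitor 0.15−80 μM, grown 48 h at 30 °C in YEPD; growth read by optical density. FIC for FLC = IC50 of FLC in combination/IC50 alone; FIC for inhibitor likewise; FICI from both. Means ± SD of three independent experiments.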

Saccharomyces cerevisiae [5] = assay: Toxicity against Saccharomyces cerevisiae AD1-8u(-) overexpressing CaCdr1p; format: organism-based; procedure, shortened: as §3
Saccharomyces cerevisiae [6] = assay: Growth inhibition of Saccharomyces cerevisiae AD1-8u(-) overexpressing CaCdr1p assessed as FIC of fluconazole by checkerboard method; format: functional; procedure, shortened: as §4
Saccharomyces cerevisiae [7] = assay: Growth inhibition of Saccharomyces cerevisiae AD1-8u(-) assessed as FIC of fluconazole by checkerboard method; format: functional; procedure, shortened: as §4
Saccharomyces cerevisiae [8] = assay: Growth inhibition of Saccharomyces cerevisiae AD1-8u(-) assessed as FIC index by checkerboard method; format: functional; procedure, shortened: as §4
Saccharomyces cerevisiae [9] = assay: Growth inhibition of Saccharomyces cerevisiae AD1-8u(-) overexpressing CaMdr1p assessed as FIC index by checkerboard method; format: functional; procedure, shortened: as §4
Saccharomyces cerevisiae [10] = assay: Resistance index, ratio of IC50 for Saccharomyces cerevisiae AD1-8u(-) overexpressing CaCdr1p to IC50 for Saccharomyces cerevisiae AD1-8u(-); format: functional; procedure, shortened: as §2
Saccharomyces cerevisiae [11] = assay: Growth inhibition of Saccharomyces cerevisiae AD1-8u(-) overexpressing CaMdr1p assessed as FIC of fluconazole by checkerboard method; format: functional; procedure, shortened: as §4
Saccharomyces cerevisiae [12] = assay: Toxicity against Saccharomyces cerevisiae AD1-8u(-); format: organism-based; procedure, shortened: as §3
Saccharomyces cerevisiae [13] = assay: Growth inhibition of Saccharomyces cerevisiae AD1-8u(-) assessed as FIC of compound by checkerboard method; format: functional; procedure, shortened: as §4
Saccharomyces cerevisiae [14] = assay: Growth inhibition of Saccharomyces cerevisiae AD1-8u(-) overexpressing CaCdr1p assessed as FIC index by checkerboard method; format: functional; procedure, shortened: as §4
Saccharomyces cerevisiae [15] = assay: Growth inhibition of Saccharomyces cerevisiae AD1-8u(-) overexpressing CaCdr1p assessed as FIC of compound by checkerboard method; format: functional; procedure, shortened: as §4
Candida albicans [16] = assay: Inhibition of Candida albicans CaMdr1p-mediated drug efflux overexpressed in Saccharomyces cerevisiae assessed as nile red accumulation after 30 mins by flow cytometry; procedure, shortened: as §1

| SMILES | inhibition (Candida albicans [1]) | Ratio IC50 (Saccharomyces cerevisiae [2]) | IC50 (Saccharomyces cerevisiae [3]) [µM] | FIC50 (Saccharomyces cerevisiae [4]) | IC50 (Saccharomyces cerevisiae [5]) [µM] | FIC50 (Saccharomyces cerevisiae [6]) | FIC50 (Saccharomyces cerevisiae [7]) | fractional inhibitory concentration index (FICI) (Saccharomyces cerevisiae [8]) | fractional inhibitory concentration index (FICI) (Saccharomyces cerevisiae [9]) | Ratio IC50 (Saccharomyces cerevisiae [10]) | FIC50 (Saccharomyces cerevisiae [11]) | IC50 (Saccharomyces cerevisiae [12]) [µM] | FIC50 (Saccharomyces cerevisiae [13]) | fractional inhibitory concentration index (FICI) (Saccharomyces cerevisiae [14]) | FIC50 (Saccharomyces cerevisiae [15]) | inhibition (Candida albicans [16]) |
| --- | --- | --- | --- | --- | --- | --- | --- | --- | --- | --- | --- | --- | --- | --- | --- | --- |
| CC(=O)O[C@@H]1[C@H](C)/C=C/C(C)(C)C(=O)C[C@@H](OC(=O)c2ccccc2)/C(C)=C/[C@H]2[C@@H](OC(=O)c3ccccc3)[C@H](C)C[C@]12OC(C)=O | inactive | – | – | – | – | – | – | – | – | – | – | – | – | – | – | – |
| CC(=O)O[C@@H]1[C@@H](OC(C)=O)C(C)(C)/C=C/[C@H](C)[C@@H](OC(C)=O)[C@@]2(OC(C)=O)C[C@@H](C)[C@H](OC(=O)c3ccccc3)/C2=C\[C@](C)(O)[C@@H]1O | inactive | – | – | – | – | – | – | – | – | – | – | – | – | – | – | – |
| C=C1[C@H](OC(=O)c2ccccc2)[C@H]2[C@@H](OC(C)=O)[C@@H](C)C[C@]2(OC(C)=O)C(=O)[C@@H](C)/C=C/C(C)(C)C(=O)[C@H](OC(C)=O)[C@H]1OC(C)=O | inactive | – | – | – | – | – | – | – | – | – | – | – | – | – | – | – |
| C=C1[C@H](OC(C)=O)[C@@H](OC(C)=O)[C@@H](OC(C)=O)C(C)(C)/C=C/[C@H](C)C(=O)[C@@]2(OC(C)=O)C[C@H](C)[C@H](OC(C)=O)[C@@H]2[C@H]1OC(=O)c1ccccc1 | inactive | – | – | – | – | – | – | – | – | – | – | – | – | – | – | – |
| C=C1CC(OC(C)=O)C(=O)C(C)(C)/C=C/[C@H](C)[C@@H](OC(C)=O)[C@@]2(OC(C)=O)C[C@@H](C)[C@H](OC(=O)c3ccccc3)[C@@H]2[C@H]1OC(C)=O (some centres not stated) | Active | 10.9 | 25 | 0.02 | 31.7 | 0.04 | 1.2 | 1.27 | 1.02 | 13.8 | 1 | 2.3 | 0.07 | 0.06 | 0.02 | – |
| C=C1CCC(=O)C(C)(C)/C=C/[C@H](C)C(=O)[C@@]2(OC(C)=O)C[C@H](C)[C@H](OC(=O)c3ccccc3)[C@@H]2[C@H]1OC(C)=O | Active | – | – | – | – | – | – | – | – | – | – | – | – | – | – | Active |
| CC(=O)O[C@@H]1[C@@H](OC(C)=O)C(C)(C)/C=C/[C@H](C)C(=O)[C@@]2(OC(C)=O)C[C@@H](C)[C@H](OC(=O)c3ccccc3)/C2=C/[C@](C)(O)[C@@H]1OC(C)=O | 88% | 12.3 | 28.3 | 0.02 | 26.7 | 0.02 | 1.2 | 1.27 | 0.52 | 11.6 | 0.5 | 2.3 | 0.07 | 0.03 | 0.01 | Active |
| CC(=O)O[C@@H]1[C@@H](O)[C@@H](OC(C)=O)/C(C)=C/[C@H]2[C@@H](OC(=O)c3ccccc3)[C@H](C)C[C@]2(OC(C)=O)[C@H](OC(C)=O)[C@@H](C)/C=C/C1(C)C | Active | 1.5 | 3.5 | 0.36 | 3.7 | 0.08 | 1.2 | 1.27 | 1.36 | 1.6 | 1 | 2.3 | 0.07 | 0.42 | 0.34 | – |
